In ChEMBL document CHEMBL1821567, “Synthesis and glycosidase inhibitory profiles of functionalised morpholines and oxazepanes” (Bioorg Med Chem, 2011):
The source made the active and inactive calls. The calls are words filed in the database; no cut-off is given here.

Experiments:
Canavalia ensiformis = assay: Inhibition of jack bean alpha-D-mannosidase at 1 mg/ml after 10 to 20 mins
In short: (§1)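 Enzyme was pre-incubated with test solution at 1 mg/ml, or dH2O for controls, for 10–20 min at 27 °C. Substrate was added and incubation continued for the same time at 27 °C. The reaction was stopped with glycine solution and read at 405 nm. Each sample and control ran in three wells at the enzyme's optimal pH. Values are % inhibition.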

[1] = tested on: Geobacillus stearothermophilus; assay: Inhibition of Bacillus stearothermophilus alpha-D-glucosidase at 1 mg/ml after 10 to 20 mins; in short: as §1
[2] = target: T1, Beta-galactosidase (Bos taurus) (UniProt Q58D55); assay: Inhibition of bovine kidney beta-D-galactosidase at 1 mg/ml after 10 to 20 mins; in short: as §1
T1 sequence (whole entry): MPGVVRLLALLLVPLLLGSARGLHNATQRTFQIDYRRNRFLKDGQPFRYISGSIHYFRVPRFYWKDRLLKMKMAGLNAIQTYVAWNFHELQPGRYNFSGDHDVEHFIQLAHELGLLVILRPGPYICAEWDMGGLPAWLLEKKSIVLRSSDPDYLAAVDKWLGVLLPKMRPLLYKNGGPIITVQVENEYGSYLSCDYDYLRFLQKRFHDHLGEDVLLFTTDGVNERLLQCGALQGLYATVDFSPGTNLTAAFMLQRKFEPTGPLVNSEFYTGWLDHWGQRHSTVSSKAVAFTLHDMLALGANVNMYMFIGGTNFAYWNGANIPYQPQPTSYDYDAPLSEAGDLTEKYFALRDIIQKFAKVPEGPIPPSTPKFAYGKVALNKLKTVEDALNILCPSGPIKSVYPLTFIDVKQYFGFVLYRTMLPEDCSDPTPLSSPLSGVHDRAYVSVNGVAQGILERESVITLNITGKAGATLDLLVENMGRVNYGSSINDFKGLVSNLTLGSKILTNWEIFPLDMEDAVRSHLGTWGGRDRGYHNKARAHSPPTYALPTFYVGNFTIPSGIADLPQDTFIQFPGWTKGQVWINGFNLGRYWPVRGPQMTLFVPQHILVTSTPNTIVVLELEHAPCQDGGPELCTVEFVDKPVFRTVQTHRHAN

[3] = target: Alpha-galactosidase (Coffea arabica) (UniProt Q42656); assay: Inhibition of green coffee beans alpha-D-galactosidase at 1 mg/ml after 10 to 20 mins; in short: as §1
Alpha-galactosidase (Coffea arabica), sequence (Q42656 16-378 limits assumed): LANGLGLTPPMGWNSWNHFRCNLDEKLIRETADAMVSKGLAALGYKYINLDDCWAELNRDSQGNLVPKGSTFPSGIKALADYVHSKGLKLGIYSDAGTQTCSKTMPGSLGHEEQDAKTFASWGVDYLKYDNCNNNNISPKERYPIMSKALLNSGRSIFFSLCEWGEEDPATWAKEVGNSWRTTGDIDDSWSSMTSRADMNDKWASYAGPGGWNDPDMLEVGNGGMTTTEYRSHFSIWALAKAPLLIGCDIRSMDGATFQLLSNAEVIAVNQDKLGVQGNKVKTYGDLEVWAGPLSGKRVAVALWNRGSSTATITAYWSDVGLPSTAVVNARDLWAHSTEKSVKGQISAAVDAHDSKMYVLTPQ

Penicillium decumbens = assay: Inhibition of Penicillium decumbens naringinase at 1 mg/ml after 10 to 20 mins; in short: as §1
Prunus = assay: Inhibition of almond beta-D-glucosidase at 1 mg/ml after 10 to 20 mins; in short: as §1
Saccharomyces cerevisiae = assay: Inhibition of Saccharomyces cerevisiae alpha-D-glucosidase at 1 mg/ml after 10 to 20 mins; in short: as §1
Cellulomonas fimi = assay: Inhibition of Cellulomonas fimi beta-D-mannosidase at 1 mg/ml after 10 to 20 mins; in short: as §1
Oryza sativa = assay: Inhibition of rice alpha-D-glucosidase at 1 mg/ml after 10 to 20 mins; in short: as §1
Bos taurus = species: Bos taurus; assay: Inhibition of bovine kidney N-acetyl-beta-D-glucosaminidase at 1 mg/ml after 10 to 20 mins; in short: as §1

`COC(=O)CN1C[C@@H](CO)O[C@H](OC)[C@H](O)C1` was tested. Which inhibition (Canavalia ensiformis) did it give?
The inhibition was “inactive”.

And the inhibition [1]?
The inhibition was “inactive”.

And the inhibition [2]?
Its inhibition is “inactive”.

What about the inhibition [3] of the same molecule?
The inhibition was “inactive”.

And the inhibition (Penicillium decumbens)?
Its inhibition is “inactive”.

What about the inhibition (Prunus) of the same molecule?
The inhibition was “inactive”.

What about the inhibition (Saccharomyces cerevisiae) of the same molecule?
Its inhibition is “inactive”.

And the inhibition (Cellulomonas fimi)?
Its inhibition is “inactive”.

What about the inhibition (Oryza sativa) of the same molecule?
Its inhibition is “inactive”.

How did the inhibition (Canavalia ensiformis) turn out when `CO[C@H]1O[C@H](CN2C[C@@H](CO)O[C@H](OC)[C@H](O)C2)[C@@H](OCc2ccccc2)[C@H](OCc2ccccc2)[C@H]1OCc1ccccc1` was run?
The inhibition was “inactive”.

What about the inhibition [1] of the same molecule?
The inhibition was “inactive”.

What about the inhibition [2] of the same molecule?
Its inhibition is “inactive”.

What about the inhibition [3] of the same molecule?
The inhibition was “inactive”.

And the inhibition (Bos taurus)?
The inhibition was “inactive”.

What about the inhibition (Penicillium decumbens) of the same molecule?
Its inhibition is “inactive”.

What about the inhibition (Prunus) of the same molecule?
Its inhibition is “inactive”.

What about the inhibition (Saccharomyces cerevisiae) of the same molecule?
The inhibition was “inactive”.

And the inhibition (Cellulomonas fimi)?
The inhibition was “inactive”.

And the inhibition (Oryza sativa)?
Its inhibition is “inactive”.

What does the source list for `COC(=O)CN1C[C@@H](CO)O[C@H](OC)C1`?
inhibition (Canavalia ensiformis): inactive; inhibition [1]: inactive; inhibition [2]: 36%; inhibition [3]: inactive; inhibition (Bos taurus): inactive; inhibition (Penicillium decumbens): inactive; inhibition (Prunus): inactive; inhibition (Saccharomyces cerevisiae): inactive; inhibition (Cellulomonas fimi): inactive; inhibition (Oryza sativa): inactive

How did the inhibition (Canavalia ensiformis) turn out when `CO[C@@H]1CNC[C@@H](CO)O1` was run?
Its inhibition is “inactive”.

And the inhibition [1]?
Its inhibition is “inactive”.

What about the inhibition [2] of the same molecule?
Its inhibition is 27%.

And the inhibition [3]?
Its inhibition is “inactive”.

What about the inhibition (Bos taurus) of the same molecule?
The inhibition was 10%.

And the inhibition (Penicillium decumbens)?
Its inhibition is 9%.

What about the inhibition (Prunus) of the same molecule?
Its inhibition is 4%.

And the inhibition (Saccharomyces cerevisiae)?
The inhibition was “inactive”.

What about the inhibition (Cellulomonas fimi) of the same molecule?
Its inhibition is 5%.

And the inhibition (Oryza sativa)?
The inhibition was “inactive”.

Which inhibition (Canavalia ensiformis) does the source give for `CCCN1C[C@@H](CO)O[C@H](OC)[C@H](O)C1` here?
Its inhibition is “inactive”.

And the inhibition [1]?
The inhibition was “inactive”.

What about the inhibition [2] of the same molecule?
The inhibition was 32%.

What about the inhibition [3] of the same molecule?
Its inhibition is “inactive”.

And the inhibition (Bos taurus)?
Its inhibition is 25%.

And the inhibition (Penicillium decumbens)?
Its inhibition is “inactive”.

What about the inhibition (Prunus) of the same molecule?
Its inhibition is “inactive”.

What about the inhibition (Saccharomyces cerevisiae) of the same molecule?
Its inhibition is 10%.

What about the inhibition (Cellulomonas fimi) of the same molecule?
The inhibition was “inactive”.

And the inhibition (Oryza sativa)?
The inhibition was “inactive”.

Which inhibition (Canavalia ensiformis) does the source give for `CO[C@H]1O[C@H](CO)CN(O)C[C@H]1O` here?
The inhibition was “inactive”.

And the inhibition [1]?
Its inhibition is “inactive”.

What about the inhibition [2] of the same molecule?
The inhibition was “inactive”.

And the inhibition [3]?
The inhibition was “inactive”.

What about the inhibition (Penicillium decumbens) of the same molecule?
The inhibition was “inactive”.

And the inhibition (Prunus)?
The inhibition was “inactive”.

What about the inhibition (Saccharomyces cerevisiae) of the same molecule?
Its inhibition is “inactive”.

What about the inhibition (Cellulomonas fimi) of the same molecule?
The inhibition was “inactive”.

What about the inhibition (Oryza sativa) of the same molecule?
The inhibition was “inactive”.

Which results are given for `COC(=O)C(C)N1C[C@@H](CO)O[C@H](OC)C1` (stereo partly drawn)?
inhibition [1]: inactive; inhibition [2]: 14%; inhibition [3]: inactive; inhibition (Bos taurus): inactive; inhibition (Penicillium decumbens): inactive; inhibition (Prunus): inactive; inhibition (Saccharomyces cerevisiae): inactive; inhibition (Cellulomonas fimi): inactive; inhibition (Oryza sativa): inactive

Which results are given for `CCCCCCCCN1C[C@@H](CO)O[C@H](OC)[C@H](O)C1`?
inhibition (Canavalia ensiformis): inactive; inhibition [1]: inactive; inhibition [2]: inactive; inhibition [3]: inactive; inhibition (Penicillium decumbens): inactive; inhibition (Prunus): inactive; inhibition (Saccharomyces cerevisiae): inactive; inhibition (Cellulomonas fimi): inactive; inhibition (Oryza sativa): inactive

`CO[C@H]1O[C@H](CO)CN(Cc2ccccc2)C[C@H]1O` was tested. Which inhibition (Canavalia ensiformis) did it give?
Its inhibition is “inactive”.

What about the inhibition [1] of the same molecule?
Its inhibition is “inactive”.

And the inhibition [2]?
The inhibition was “inactive”.

And the inhibition [3]?
The inhibition was “inactive”.

And the inhibition (Penicillium decumbens)?
Its inhibition is “inactive”.

And the inhibition (Prunus)?
The inhibition was “inactive”.

What about the inhibition (Saccharomyces cerevisiae) of the same molecule?
Its inhibition is “inactive”.

What about the inhibition (Cellulomonas fimi) of the same molecule?
Its inhibition is “inactive”.

What about the inhibition (Oryza sativa) of the same molecule?
The inhibition was “inactive”.

`COC(=O)C(Cc1ccc(O)cc1)N1C[C@@H](CO)O[C@H](OC)C1` (stereo partly drawn) was tested. Which inhibition [1] did it give?
The inhibition was “inactive”.

And the inhibition [2]?
The inhibition was 12%.

What about the inhibition [3] of the same molecule?
Its inhibition is “inactive”.

And the inhibition (Bos taurus)?
The inhibition was “inactive”.

And the inhibition (Penicillium decumbens)?
Its inhibition is “inactive”.

And the inhibition (Prunus)?
The inhibition was “inactive”.

And the inhibition (Saccharomyces cerevisiae)?
Its inhibition is “inactive”.

What about the inhibition (Cellulomonas fimi) of the same molecule?
The inhibition was “inactive”.

What about the inhibition (Oryza sativa) of the same molecule?
The inhibition was “inactive”.

`COC(=O)C(Cc1ccccc1)N1C[C@@H](CO)O[C@H](OC)C1` (stereo partly drawn) was tested. Which inhibition [1] did it give?
The inhibition was “inactive”.

What about the inhibition [2] of the same molecule?
Its inhibition is 5%.

And the inhibition [3]?
Its inhibition is “inactive”.

And the inhibition (Bos taurus)?
The inhibition was “inactive”.

What about the inhibition (Penicillium decumbens) of the same molecule?
Its inhibition is “inactive”.

And the inhibition (Prunus)?
The inhibition was “inactive”.

And the inhibition (Saccharomyces cerevisiae)?
Its inhibition is “inactive”.

And the inhibition (Cellulomonas fimi)?
The inhibition was “inactive”.

And the inhibition (Oryza sativa)?
Its inhibition is “inactive”.
